High-throughput results from PubChem BioAssay.
MrgX1 allo act – human MrgX1 positive allosteric modulation, primary screen; MrgX1-HEK293, Fluo-4 calcium flux, FDSS; active compounds read high; B-score at 10 µM; hit rate 0.63% among 310,000; AID 588675;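 active = plate-corrected calcium response at least 3 library SD above typical, normal starting fluorescence, not activating the receptor alone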;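 note: compound read alongside a low EC10 to EC30 dose of BAM8-22 agonist; peak minus trough fluorescence over baseline measured at the second addition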
MrgX1 antag – human MrgX1 receptor antagonism, primary screen; MRGX1-HEK293 calcium flux, Fluo-4, BAM8-22 antagonism; active compounds read low; hit rate 1.3% among 310,000; B-score at 10 µM;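 active = calcium-response B-score plate-corrected more than 3 library SD below zero, starting fluorescence within 5 deviations, no agonist response on first addition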;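 note: peak minus trough fluorescence over baseline after final BAM8-22 challenge near maximal dose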
PHOSPHO1 inh – PHOSPHO1 (human) inhibition. hit rate 1.1% among 290,000. inhibition, % at 13.3 µM. Q8TCT1. recombinant PHOSPHO1, absorbance phosphatase assay; in the data active = inhibition above about 60%
Target sequence (Q8TCT1 whole entry, looked up): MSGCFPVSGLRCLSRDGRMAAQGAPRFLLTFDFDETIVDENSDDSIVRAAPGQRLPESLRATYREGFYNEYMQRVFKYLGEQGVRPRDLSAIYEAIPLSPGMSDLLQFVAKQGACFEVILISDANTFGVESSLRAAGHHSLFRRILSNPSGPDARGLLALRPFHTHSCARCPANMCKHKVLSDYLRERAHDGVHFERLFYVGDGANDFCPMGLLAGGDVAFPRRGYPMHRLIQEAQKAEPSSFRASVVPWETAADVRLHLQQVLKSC
RGS4 inh – inhibitors of human RGS4 | HEK293 M3R/RGS4 inducible, Fluo-4 calcium flux; active compounds read high; triggered by carbachol at its EC20 | B-score at 10 µM | hit rate 0.45% among 310,000;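 active = B-score, a plate-corrected calcium signal, over three deviations above library mean, with baseline fluorescence within five deviations of library mean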;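 note: RGS4 expression induced by doxycycline in cells with stable M3 receptor; B-score is computed from the integrated fluorescence ratio over baseline after carbachol; higher B-score means a larger calcium signal and so more RGS4 inhibition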
Target sequence (P49798 whole entry, looked up): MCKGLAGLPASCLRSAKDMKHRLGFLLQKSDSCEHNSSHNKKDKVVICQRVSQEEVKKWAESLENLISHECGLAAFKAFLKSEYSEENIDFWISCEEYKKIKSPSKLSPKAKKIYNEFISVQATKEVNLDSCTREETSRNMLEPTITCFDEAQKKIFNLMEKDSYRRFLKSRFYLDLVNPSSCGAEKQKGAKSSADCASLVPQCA
RGS4 pot – RGS4 potentiation or activation; HEK293 M3R/inducible RGS4, carbachol calcium flux Fluo4; active compounds read low; B-score at 10 µM; hit rate 0.92% among 310,000;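 active = B-score of the integrated calcium signal more than 4 SD below the library mean, with starting fluorescence not abnormally high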;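 note: negative B-score means reduced calcium response which marks RGS4 activation or potentiation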
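test system = HEK293 cells with stable M3R and inducible RGS4 | schedule = recording 10 s baseline at 1 Hz, 100 s post-agonist | technique = Fluo4-AM (2 µM) calcium-flux fluorescence, kinetic read | measure = Agonist-evoked peak-minus-minimum fluorescence over baseline, integrated ratio, B score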
MrgX1 ag – agonists of human MrgX1 receptor; Q96LB2; MrgX1-HEK293 cells, Fluo-4 calcium fluorescence, agonist mode; active compounds read high; B-score at 10 µM; hit rate 0.44% among 310,000; AID 588627;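 active = calcium response B-score plate-corrected fluorescence ratio at least 3 library SD, with starting fluorescence B-score inside 5 SD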
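Test system: HEK293 cells stably expressing human MrgX1 receptor; Input: fifteen thousand cells per well; Dosing: compound delivered in addition one of three; Schedule: overnight seeding, then 1 h dark dye loading; Technique: Fluo-4 NW calcium fluorescence; Measure: B-scored fluorescence response ratio; Controls: positive and negative controls per plate.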
The depositor's hits bear a star. Shown are actives, neighbours in structure and some others; about 4.5% of the full set was active somewhere.

What do the screens show for `O=C(NCCc1ccc(F)cc1)C(=O)NCC1CCCN1S(=O)(=O)c1cccs1` (stereo not drawn)?
MrgX1 allo act: inactive; MrgX1 antag: inactive; RGS4 inh: inactive; RGS4 pot: -7.18*; MrgX1 ag: inactive

Results for COc1ccc(NC(=O)C(=O)NNC(=O)C(C)Oc2ccc(Cl)cc2Cl)cc1 (stereo not drawn) ?
MrgX1 allo act: inactive; MrgX1 antag: -6.24*; PHOSPHO1 inh: 35.9; RGS4 inh: inactive; RGS4 pot: inactive; MrgX1 ag: inactive

How did C=CCn1c(SCC(=O)c2ccc(Br)cc2)nnc1C(CC(C)C)NC(=O)c1cccs1 (stereo not drawn) do in these assays?
MrgX1 allo act: inactive; MrgX1 antag: -6.08*; PHOSPHO1 inh: 12.6; RGS4 inh: inactive; RGS4 pot: inactive; MrgX1 ag: inactive

What do the screens show for `Cc1ccc2[nH]c3c(c2c1)CN(C(=O)CN1CCCCC1)CC3`?
MrgX1 allo act: inactive; MrgX1 antag: inactive; PHOSPHO1 inh: 18.8; RGS4 inh: inactive; RGS4 pot: inactive; MrgX1 ag: inactive

How did C/C(=N\NC(=O)c1ccncc1)c1cc2ccccc2o1 do in these assays?
MrgX1 allo act: inactive; MrgX1 antag: inactive; PHOSPHO1 inh: -33.9; RGS4 inh: inactive; RGS4 pot: inactive; MrgX1 ag: inactive

What do the screens show for `Cc1onc(-c2ccc(Cl)cc2Cl)c1-c1csc(COc2ccccc2)n1`?
MrgX1 allo act: inactive; MrgX1 antag: inactive; PHOSPHO1 inh: 44.1; RGS4 inh: inactive; RGS4 pot: -7.31*; MrgX1 ag: inactive

How did CCCCCCc1cc2cc(C(=O)Nc3ccccc3)c(=O)oc2cc1O do in these assays?
MrgX1 allo act: inactive; MrgX1 antag: inactive; PHOSPHO1 inh: -24.5; RGS4 inh: inactive; RGS4 pot: inactive; MrgX1 ag: inactive

What do the screens show for `COc1ccc(C(=O)N/N=C/c2sc3ccccc3c2O)cc1`?
MrgX1 allo act: inactive; MrgX1 antag: inactive; PHOSPHO1 inh: -11.7; RGS4 inh: inactive; RGS4 pot: inactive; MrgX1 ag: 39.4*

Results for O=[N+]([O-])c1cc2c(cc1/C=N/n1c(-c3ccccn3)n[nH]c1=S)OCO2 ?
MrgX1 allo act: inactive; MrgX1 antag: inactive; PHOSPHO1 inh: 73.5*; RGS4 inh: inactive; RGS4 pot: inactive; MrgX1 ag: inactive

Results for CCOc1ccc2nc(NC(=O)Nc3cccs3)sc2c1 ?
MrgX1 allo act: inactive; MrgX1 antag: inactive; PHOSPHO1 inh: -11.1; RGS4 inh: inactive; RGS4 pot: inactive; MrgX1 ag: inactive

How did CC1CCN(CCCNC(=O)c2ccc3c(Cl)c4c(nc3c2)CCCC4)CC1 do in these assays?
MrgX1 allo act: inactive; MrgX1 antag: inactive; PHOSPHO1 inh: 13.9; RGS4 inh: inactive; RGS4 pot: inactive; MrgX1 ag: inactive

What do the screens show for `COc1cccc(NC(=O)c2ccccc2N2C(=O)C3C4C=CC(C5CC45)C3C2=O)c1` (stereo not drawn)?
MrgX1 allo act: inactive; MrgX1 antag: inactive; PHOSPHO1 inh: 23.9; RGS4 inh: inactive; RGS4 pot: inactive; MrgX1 ag: inactive

Results for COc1ccc(CNC(=O)C(C)n2nc(C)n3c(cc4occc43)c2=O)cc1 (stereo not drawn) ?
MrgX1 allo act: inactive; MrgX1 antag: -8.11*; PHOSPHO1 inh: 58.3; RGS4 inh: inactive; RGS4 pot: inactive; MrgX1 ag: inactive

What do the screens show for `Cc1nn2c3ccccc3n(CCN3CCCCC3)c2nc1=O`?
MrgX1 allo act: inactive; MrgX1 antag: -5.97*; PHOSPHO1 inh: 0.1; RGS4 inh: inactive; RGS4 pot: inactive; MrgX1 ag: inactive

Results for CCOC(=O)c1c(C)[nH]c(C)c1C(=O)CSc1nc2ccccc2c(=O)n1-c1ccc(C)cc1 ?
MrgX1 allo act: inactive; MrgX1 antag: inactive; PHOSPHO1 inh: 1.8; RGS4 inh: inactive; RGS4 pot: -7.24*; MrgX1 ag: inactive

How did CCOC(=O)C1C(=O)NC(N2CCN(Cc3ccccc3)CC2)=NC1c1ccccc1 (stereo not drawn) do in these assays?
MrgX1 allo act: inactive; MrgX1 antag: inactive; PHOSPHO1 inh: 24.9; RGS4 inh: inactive; RGS4 pot: inactive; MrgX1 ag: inactive

Results for COc1cc(OC)cc(-c2nnc(NC(=O)CCS(=O)(=O)c3ccc(C)cc3)o2)c1 ?
MrgX1 allo act: inactive; MrgX1 antag: inactive; RGS4 inh: inactive; RGS4 pot: inactive; MrgX1 ag: inactive

Results for O=C1CSC(c2ccc(Cl)cc2Cl)N1c1ccccn1 (stereo not drawn) ?
MrgX1 allo act: inactive; MrgX1 antag: inactive; PHOSPHO1 inh: -2.9; RGS4 inh: inactive; RGS4 pot: inactive; MrgX1 ag: inactive

Results for Cc1cccc(-c2nnc(-c3cccc(NC(=O)Cc4cccs4)c3)o2)c1 ?
MrgX1 allo act: inactive; MrgX1 antag: inactive; PHOSPHO1 inh: -0.1; RGS4 inh: inactive; RGS4 pot: -7.41*; MrgX1 ag: inactive

Results for CCOC(=O)C1(Cc2ccccc2)CCCN(CCCn2cccn2)C1 (stereo not drawn) ?
MrgX1 allo act: inactive; MrgX1 antag: inactive; PHOSPHO1 inh: 64.2*; RGS4 inh: inactive; RGS4 pot: inactive; MrgX1 ag: inactive

Results for CSc1ncccc1C(=O)OCC(=O)NCc1ccc2c(c1)OCO2 ?
MrgX1 allo act: inactive; MrgX1 antag: inactive; PHOSPHO1 inh: 42.6; RGS4 inh: inactive; RGS4 pot: inactive; MrgX1 ag: inactive

How did COc1ccc(-c2cn3c(C)c(C(=O)Nc4ccncc4)sc3n2)cc1 do in these assays?
MrgX1 allo act: inactive; MrgX1 antag: inactive; PHOSPHO1 inh: 94.2*; RGS4 inh: inactive; RGS4 pot: inactive; MrgX1 ag: inactive

What do the screens show for `CCc1cccc(NS(=O)(=O)c2c(C)[nH]c(=O)[nH]c2=O)c1`?
MrgX1 allo act: inactive; MrgX1 antag: inactive; PHOSPHO1 inh: 29.9; RGS4 inh: inactive; RGS4 pot: inactive; MrgX1 ag: inactive

What do the screens show for `COc1cccc(NC(=O)C2CCN(C(=O)NC3CCCCC3)CC2)c1`?
MrgX1 allo act: inactive; MrgX1 antag: inactive; PHOSPHO1 inh: 62.9*; RGS4 inh: inactive; RGS4 pot: inactive; MrgX1 ag: inactive

Results for COCCn1c(C)cc(C(=O)COC(=O)CNC(=O)c2ccccc2)c1C ?
MrgX1 allo act: inactive; MrgX1 antag: -5.02*; PHOSPHO1 inh: 8.3; RGS4 inh: inactive; RGS4 pot: inactive; MrgX1 ag: inactive

How did N#CC1(C#N)[C@@H](C(=O)C23CC4CC(CC(C4)C2)C3)C12CCOCC2 do in these assays?
MrgX1 allo act: inactive; MrgX1 antag: -6.56*; PHOSPHO1 inh: -8.6; RGS4 inh: inactive; RGS4 pot: inactive; MrgX1 ag: inactive

What do the screens show for `CSc1ccc(C2C(C(=O)c3ccco3)=C(O)C(=O)N2c2nnc(SC)s2)cc1` (stereo not drawn)?
MrgX1 allo act: inactive; MrgX1 antag: -5.44*; PHOSPHO1 inh: -61.8; RGS4 inh: inactive; RGS4 pot: inactive; MrgX1 ag: inactive
